Measurements as given in ChEMBL document CHEMBL1949532, “Novel dendrimeric lipopeptides with antifungal activity” (Bioorg Med Chem Lett, 2012).
pEC50, pIC50: −log10 of the molar value. Converted amounts (≈) assume the structure as drawn. The source made the active and inactive calls. The calls are words filed in the database; no cut-off is given here. Starred links: 1 amine or outer side, 2 acyl side, 3 side chain; linkers in the order of their positions; H or OH if unused. Positions of bridges follow the written chain, without caps; N, C: chain ends. Non-standard residues stand in square brackets, D forms with d. Residues, ends and D or L forms follow the SMILES beside them. Groups on a side chain read outwards from the residue. *: point of attachment. Orn(4R-OH,5R-OH) = O=C([C@H](C[C@@H](O)[C@@H](O)N[*:3])N[*:1])[*:2]; hTyr(3S-OH,4S-OH) = N[C@H](C(=O)O)[C@H](O)[C@@H](O)c1ccc(O)cc1; Pro(3S-OH,4S-Me) = C[C@H]1CN[C@H](C(=O)O)[C@H]1O; εLys = N[C@@H](CCCCN[*:1])C(=O)[*:2]; Palmitoyl = CCCCCCCCCCCCCCCC(=O)*; Hyp = O=C(O)[C@@H]1C[C@@H](O)CN1; ClZ = O=C(OCc1ccccc1Cl)*; Cbz = O=C(OCc1ccccc1)*

Key:
Staphylococcus aureus [1] = test: Antibacterial activity against Staphylococcus aureus ATCC 25923 after 18 to 24 hrs by serial broth microdilution susceptibility test; assay type: functional
How it was run: (§1)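 MIC determined by serial microdilution in microplates. Candida inocula were prepared in L-glutamine-deficient RPMI-1640 medium.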

Pseudomonas aeruginosa = test: Antibacterial activity against Pseudomonas aeruginosa ATCC 27853 after 18 to 24 hrs by serial broth microdilution susceptibility test; assay type: functional; how it was run: as §1
Escherichia coli [2] = test: Antibacterial activity against Escherichia coli ATCC 25922 after 18 to 24 hrs by serial broth microdilution susceptibility test; assay type: functional; how it was run: as §1
Staphylococcus aureus [3] = test: Antibacterial activity against Staphylococcus aureus ATCC 43300 after 18 to 24 hrs by serial broth microdilution susceptibility test; assay type: functional; how it was run: as §1
[4] = test system: Klebsiella pneumoniae subsp. pneumoniae; test: Antibacterial activity against Klebsiella pneumoniae subsp. pneumoniae ATCC 13882 after 18 to 24 hrs by serial broth microdilution susceptibility test; assay type: functional; how it was run: as §1
[5] = test system: Bordetella bronchiseptica; test: Antibacterial activity against Bordetella bronchiseptica ATCC 4617 after 18 to 24 hrs by serial broth microdilution susceptibility test; assay type: functional; how it was run: as §1
Acinetobacter baumannii = test: Antibacterial activity against Acinetobacter baumannii ATCC 19606 after 18 to 24 hrs by serial broth microdilution susceptibility test; assay type: functional; details: ATCC 19606 = CIP 70.34 = JCM 6841; how it was run: as §1
Escherichia coli [6] = test: Antibacterial activity against Escherichia coli ATCC BAA-198 after 18 to 24 hrs by serial broth microdilution susceptibility test; assay type: functional; how it was run: as §1
Candida albicans [7] = test: Antifungal activity against Candida albicans ATCC 90028 after 24 to 48 hrs by serial broth microdilution susceptibility test; assay type: functional; how it was run: as §1
Candida parapsilosis = test: Antifungal activity against Candida parapsilosis ATCC 22019 after 24 to 48 hrs by serial broth microdilution susceptibility test; assay type: functional; details: Lodderomyces parapsilosis; how it was run: as §1
Pichia kudriavzevii = test: Antifungal activity against Candida krusei ATCC 6258 after 24 to 48 hrs by serial broth microdilution susceptibility test; assay type: functional; how it was run: as §1
[8] = Toxicity in human erythrocytes assessed as hemolysis at above MIC after 30 mins by spectrophotometry; assay type: cell-based; details: erythrocyte, 0.5 h
How it was run: (§2)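 Human erythrocytes suspended in PBS were exposed to lipopeptides at 0.001–0.4 mmol/l and hemolysis was measured.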

[9] = Toxicity in human erythrocytes suspended in L-glutamine deficient RPMI-1640 assessed as hemolysis after 30 mins by spectrophotometry relative to human erythrocytes suspended in PBS buffer; assay type: cell-based; details: erythrocyte, 0.5 h
How it was run: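 Hemolysis was measured for human erythrocytes resuspended in L-glutamine-deficient RPMI-1640 (the Candida MIC medium) and compared with erythrocytes suspended in PBS.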

[10] = Toxicity in human erythrocytes assessed as hemolysis at 100 uM after 30 mins by spectrophotometry; assay type: cell-based, Erythrocyte; details: read-out: Activity; how it was run: as §2
Candida albicans [11] = test: Antifungal activity against Candida albicans ATCC 10231 assessed as morphological changes at < 7 uM after 6 hrs by calcofluor white and aniline blue staining-based fluorescence microscopy; assay type: functional, organism-based
How it was run: (§3)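 C. albicans ATCC 10231 yeast cells were incubated with compound for 6 h, at up to 2×MIC. Chitin was stained with Calcofluor White and glucan with Aniline Blue, then cells were examined by fluorescence microscopy against untreated controls.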

Candida albicans [12] = test: Antifungal activity against Candida albicans ATCC 10231 assessed as pseudohyphae formation at 14 uM after 6 hrs by calcofluor white and aniline blue staining-based fluorescence microscopy; assay type: functional, organism-based; how it was run: as §3
Candida albicans [13] = test: Antifungal activity against Candida albicans ATCC 10231 assessed as alteration in cell envelope at 4 uM after 2 hrs by scanning electron microscopy; assay type: functional, organism-based
Candida albicans [14] = test: Antifungal activity against Candida albicans ATCC 10231 assessed as leakage of intracellular contents at 4 uM after 2 hrs by scanning electron microscopy; assay type: functional, organism-based
Candida albicans [15] = test: Antifungal activity against Candida albicans ATCC 10231 assessed as loss of integrity at 10 uM after 2 hrs by scanning electron microscopy; assay type: functional, organism-based
[16] = (§4) Inhibition of beta (1,3) glucan synthase in Candida albicans cell membrane using UDP-Glc as substrate assessed as aniline blue-glucan complex formation by microtiter-based fluorescence method
How it was run: (§5)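 β(1,3)-glucan synthase in the membrane fraction of C. albicans was assayed by a microtiter-based fluorescence method across a concentration range. Values are means of three independent experiments (SD); IC50 was determined.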

Candida albicans [17] = test: as §4; how it was run: as §5
Candida albicans [18] = test: Antifungal activity against Candida albicans ATCC 10231 assessed as increase in intracellular potassium release after 30 mins; assay type: functional, organism-based
How it was run: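 Efflux of K+ from C. albicans cells was monitored continuously with a potassium-selective electrode. Release was expressed relative to a positive control, and EK50 was taken as the concentration releasing 50% of intracellular potassium.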

[19] = Toxicity in human erythrocytes assessed as hemolysis at 50 uM after 30 mins by spectrophotometry; assay type: cell-based, Erythrocyte; details: read-out: Activity; how it was run: as §2

Compound	MIC (Staphylococcus aureus [1]) [µM]	MIC (Pseudomonas aeruginosa) [µM]	MIC (Escherichia coli [2]) [µM]	MIC (Staphylococcus aureus [3]) [µM]	MIC [4] [µM]	MIC [5] [µM]	MIC (Acinetobacter baumannii) [µM]	MIC (Escherichia coli [6]) [µM]	MIC (Candida albicans [7]) [µM]	MIC (Candida parapsilosis) [µM]	MIC (Pichia kudriavzevii) [µM]	further results
NCCCC[C@H](NC(=O)OCc1ccccc1)C(=O)NCCCC[C@H](NC(=O)[C@H](CCCCN)NC(=O)OCc1ccccc1)C(=O)N[C@@H](Cc1ccccc1)C(N)=O (Cbz-Lys-Lys([Lys-Cbz])-Phe-NH2)	> 144	> 144	> 144	> 144	> 144	144 (≈ 118 µg/mL)	> 144	> 144	> 128	> 144	> 144	
CC1(C)S[C@@H]2[C@H](NC(=O)Cc3ccccc3)C(=O)N2[C@H]1C(=O)O [PENICILLIN G]	6.6 (≈ 2.21 µg/mL)											
CCCCCCCCCCCCNC(=O)[C@H](Cc1ccccc1)NC(=O)[C@H](CCCCNC(=O)[C@@H](N)CCCCN)NC(=O)[C@@H](N)CCCCN.Cl.Cl.Cl.Cl	8	64	32	4	> 256	8	> 256	64	16	4	4	Activity [8]: Toxic; Activity [9]: Non-toxic
CCCCCCCCCCCCNC(=O)[C@H](Cc1ccccc1)NC(=O)[C@H](CCCCNC(=O)[C@@H](N)CCCCNC(=O)OCc1ccccc1Cl)NC(=O)[C@@H](N)CCCCNC(=O)OCc1ccccc1Cl.Cl.Cl	28	114	56	28	114	14	114	64	7	7	7	hemolysis at 0.5 h, 100 µM [10]: 10%; Activity [9]: Toxic; Activity (Candida albicans [11]): inactive; Activity (Candida albicans [12]): Active; Activity (Candida albicans [13]): Active; Activity (Candida albicans [14]): Active; Activity (Candida albicans [15]): Active; pIC50 [16]: 4.29; inhibition (Candida albicans [17]): Dose-dependent effect; Activity (Candida albicans [18]): Dose-dependent effect; pEC50 (Candida albicans [18]; Candida albicans, ATCC 10231, 0.5 h): 4.89
NC(=O)[C@H](Cc1ccccc1)NC(=O)[C@H](CCCCNC(=O)[C@@H](N)CCCCNC(=O)OCc1ccccc1Cl)NC(=O)[C@@H](N)CCCCNC(=O)OCc1ccccc1Cl (H-Lys(ClZ)-Lys([εLys-ClZ])-Phe-NH2)	33 (≈ 29.2 µg/mL)	67 (≈ 59.4 µg/mL)	33 (≈ 29.2 µg/mL)	17 (≈ 15.1 µg/mL)	34 (≈ 30.1 µg/mL)	8 (≈ 7.09 µg/mL)	67 (≈ 59.4 µg/mL)	16 (≈ 14.2 µg/mL)	33 (≈ 29.2 µg/mL)	33 (≈ 29.2 µg/mL)	33 (≈ 29.2 µg/mL)	
NYSTATIN												pEC50 (Candida albicans [18]): 5.62
CCCCCCCCCCCCCCCC(=O)N[C@H]1C[C@@H](O)[C@@H](O)NC(=O)[C@@H]2[C@@H](O)[C@@H](C)CN2C(=O)[C@H]([C@@H](C)O)NC(=O)[C@H]([C@H](O)[C@@H](O)c2ccc(O)cc2)NC(=O)[C@@H]2C[C@@H](O)CN2C(=O)[C@H]([C@@H](C)O)NC1=O [ACULEACIN A] (Palmitoyl-[Orn(4R-OH,5R-OH)]T[Hyp][hTyr(3S-OH,4S-OH)]T[Pro(3S-OH,4S-Me)]; lactam 1-C)									0.5 (≈ 0.518 µg/mL)			pIC50 [16]: 4.92
CCCCCCCCNC(=O)[C@H](Cc1ccccc1)NC(=O)[C@H](CCCCNC(=O)[C@H](CCCCN)NC(=O)OCc1ccccc1)NC(=O)[C@H](CCCCN)NC(=O)OCc1ccccc1	32 (≈ 29.7 µg/mL)	32 (≈ 29.7 µg/mL)	30 (≈ 27.9 µg/mL)	16 (≈ 14.9 µg/mL)	128 (≈ 119 µg/mL)	8 (≈ 7.43 µg/mL)	128 (≈ 119 µg/mL)	8 (≈ 7.43 µg/mL)	32 (≈ 29.7 µg/mL)	16 (≈ 14.9 µg/mL)	16 (≈ 14.9 µg/mL)	hemolysis at 0.5 h, 50 µM [19]: 10%
